Source: publication PMC5896753 (ACS chemical biology, 2017)

Columns and labels:
Neu7 astrocytes [1] = test: cell-surface CS-E expression, immunostaining with CS-E-specific antibody; assay type: cell-based
Procedure, shortened: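 Neu7 astrocytes were treated with test compound, with chlorate as comparator. Cells were co-stained with a CS-E-specific antibody and the nuclear stain DAPI, and average anti-CS-E fluorescence per condition was quantified from images. Mean ± S.E.M. of three experiments, 20-100 cells per experiment.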

Neu7 astrocytes [2] = test: disaccharide composition of secreted CSPGs; assay type: cell-based
Chst15 [3] = target: T1, Chst15 (Homo sapiens, UniProt Q7LFX5); test: [35S]-labeling assay; assay type: biochemical; conditions: 25 μM of inhibitor; normalized to the inhibition by compound 19; three independent measurements
T1 sequence (Q7LFX5 1-561): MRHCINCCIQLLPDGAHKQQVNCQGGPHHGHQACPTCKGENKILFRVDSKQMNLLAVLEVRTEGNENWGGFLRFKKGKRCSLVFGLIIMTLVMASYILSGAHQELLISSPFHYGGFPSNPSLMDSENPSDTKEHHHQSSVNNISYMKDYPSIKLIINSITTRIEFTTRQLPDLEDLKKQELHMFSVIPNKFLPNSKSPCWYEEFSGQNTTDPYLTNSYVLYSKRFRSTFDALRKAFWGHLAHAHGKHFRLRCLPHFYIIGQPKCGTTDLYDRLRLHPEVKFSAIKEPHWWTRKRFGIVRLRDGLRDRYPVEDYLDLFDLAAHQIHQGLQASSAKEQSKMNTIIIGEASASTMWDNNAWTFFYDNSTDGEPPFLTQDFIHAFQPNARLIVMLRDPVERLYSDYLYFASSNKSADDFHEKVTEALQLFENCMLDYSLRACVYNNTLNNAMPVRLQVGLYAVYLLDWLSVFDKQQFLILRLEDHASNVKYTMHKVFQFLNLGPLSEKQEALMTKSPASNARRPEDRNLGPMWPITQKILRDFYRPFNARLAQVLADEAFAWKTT

Chst15 [4] = target: T1, Chst15; test: enzyme-coupled fluorescence assay; assay type: biochemical
Sult1c1 = Sult1c1 counter-screen; assay type: biochemical; conditions: concentrations tested 3-100 μM
Chst15 [5] = target: T1, Chst15; test: sulfotransferase specificity panel; assay type: biochemical
[6] = target: T2, chondroitin 4-O-sulfotransferase Chst11 (Homo sapiens, UniProt Q9NPF2); test: sulfotransferase specificity panel; assay type: biochemical
T2 sequence (Q9NPF2 1-352): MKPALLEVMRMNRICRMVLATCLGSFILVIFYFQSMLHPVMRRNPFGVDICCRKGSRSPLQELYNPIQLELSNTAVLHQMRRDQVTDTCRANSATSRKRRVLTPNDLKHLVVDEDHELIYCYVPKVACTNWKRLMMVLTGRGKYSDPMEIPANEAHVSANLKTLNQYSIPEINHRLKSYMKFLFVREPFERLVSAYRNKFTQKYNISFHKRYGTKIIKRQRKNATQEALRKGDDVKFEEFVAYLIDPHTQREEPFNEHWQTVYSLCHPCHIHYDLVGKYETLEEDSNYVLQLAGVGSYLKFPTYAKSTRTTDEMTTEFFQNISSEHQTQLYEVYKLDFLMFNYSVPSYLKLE

[7] = target: T3, chondroitin 2-O-sulfotransferase Ust (Homo sapiens, UniProt Q9Y2C2); test: sulfotransferase specificity panel; assay type: biochemical
T3 sequence (Q9Y2C2 1-406): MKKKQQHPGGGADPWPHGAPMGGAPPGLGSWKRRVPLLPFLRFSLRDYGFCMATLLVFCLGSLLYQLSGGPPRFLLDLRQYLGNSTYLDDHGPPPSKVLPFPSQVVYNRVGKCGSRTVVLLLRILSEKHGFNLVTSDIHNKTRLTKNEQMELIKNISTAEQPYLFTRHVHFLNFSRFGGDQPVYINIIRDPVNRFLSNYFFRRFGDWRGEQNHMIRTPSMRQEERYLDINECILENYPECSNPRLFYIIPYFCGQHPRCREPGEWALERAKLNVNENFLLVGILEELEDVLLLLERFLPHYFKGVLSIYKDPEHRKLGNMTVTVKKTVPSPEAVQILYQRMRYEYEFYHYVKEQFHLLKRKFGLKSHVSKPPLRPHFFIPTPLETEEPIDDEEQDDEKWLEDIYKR

[8] = target: heparan 3-O-sulfotransferase Hs3st1 (Homo sapiens, UniProt O14792); test: sulfotransferase specificity panel; assay type: biochemical
Sult1e1 = target: T4, Sult1e1 (Homo sapiens, UniProt P49888); test: sulfotransferase specificity panel; assay type: biochemical
T4 sequence (P49888 1-294): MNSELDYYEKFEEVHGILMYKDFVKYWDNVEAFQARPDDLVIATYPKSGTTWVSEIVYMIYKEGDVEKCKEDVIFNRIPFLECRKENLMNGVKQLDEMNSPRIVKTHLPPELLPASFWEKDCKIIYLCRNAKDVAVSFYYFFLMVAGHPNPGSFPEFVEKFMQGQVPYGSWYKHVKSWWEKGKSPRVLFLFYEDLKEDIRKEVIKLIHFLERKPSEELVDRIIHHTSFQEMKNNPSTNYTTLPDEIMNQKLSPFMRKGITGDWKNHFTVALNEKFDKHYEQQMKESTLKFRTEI

Sult2b1a = target: T5, Sult2b1a (Homo sapiens, UniProt O00204); test: sulfotransferase specificity panel; assay type: biochemical
T5 sequence (O00204 1-350 isoform O00204-2): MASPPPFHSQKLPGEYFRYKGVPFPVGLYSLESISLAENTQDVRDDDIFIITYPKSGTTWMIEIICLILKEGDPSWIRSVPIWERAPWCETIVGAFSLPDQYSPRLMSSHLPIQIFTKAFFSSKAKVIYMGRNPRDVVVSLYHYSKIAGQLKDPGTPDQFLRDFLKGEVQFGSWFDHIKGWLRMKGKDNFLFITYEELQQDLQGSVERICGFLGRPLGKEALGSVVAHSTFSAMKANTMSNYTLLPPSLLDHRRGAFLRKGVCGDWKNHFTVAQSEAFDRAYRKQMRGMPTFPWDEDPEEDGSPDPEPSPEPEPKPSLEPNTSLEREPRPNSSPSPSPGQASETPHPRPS

Sult2b1b = target: T6, Sult2b1b (Homo sapiens, UniProt O00204); test: sulfotransferase specificity panel; assay type: biochemical
T6 sequence (O00204 1-365): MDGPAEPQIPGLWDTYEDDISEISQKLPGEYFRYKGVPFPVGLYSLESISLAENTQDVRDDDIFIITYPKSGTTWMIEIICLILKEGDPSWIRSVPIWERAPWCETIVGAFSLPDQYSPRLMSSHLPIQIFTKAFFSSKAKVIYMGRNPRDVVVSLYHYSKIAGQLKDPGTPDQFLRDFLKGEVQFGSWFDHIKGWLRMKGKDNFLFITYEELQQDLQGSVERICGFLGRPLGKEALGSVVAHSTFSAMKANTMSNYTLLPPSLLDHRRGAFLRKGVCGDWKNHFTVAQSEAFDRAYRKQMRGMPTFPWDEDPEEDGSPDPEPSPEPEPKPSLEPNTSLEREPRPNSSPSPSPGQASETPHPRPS

Chst15 [9] = target: T1, Chst15; test: pre-incubation and ten-fold dilution experiments; assay type: biochemical
NIH3T3 fibroblasts = test: CS-E expression in fibroblasts; assay type: cell-based
DRG neurons = test: in vitro CSPG boundary assay; assay type: cell-based, rat; conditions: CSPGs from treated vs untreated Neu7 astrocytes
Procedure, shortened: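 Boundary assay: purified CSPGs from Neu7 astrocytes treated with or without test compound were mixed with Texas Red dye and spotted onto glass coverslips. DRG neurons were plated on the coverslips, and the percentage of neurites crossing the CSPG boundary was scored. Mean ± S.E.M. from five experiments, 20-40 cells each.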

[10] = liver microsome stability; assay type: in vitro ADME; conditions: human
[11] = liver microsome stability; assay type: in vitro ADME; conditions: mouse
[12] = liver microsome stability; assay type: in vitro ADME; conditions: rat
[13] = in vivo pharmacokinetics after intravenous injection; parameters: species or system rats; conditions: rat, 3 mg/kg
[14] = high concentrations of sodium chlorate, compared to untreated cells

Chain of heparan 3-O-sulfotransferase Hs3st1 (O14792 21-307): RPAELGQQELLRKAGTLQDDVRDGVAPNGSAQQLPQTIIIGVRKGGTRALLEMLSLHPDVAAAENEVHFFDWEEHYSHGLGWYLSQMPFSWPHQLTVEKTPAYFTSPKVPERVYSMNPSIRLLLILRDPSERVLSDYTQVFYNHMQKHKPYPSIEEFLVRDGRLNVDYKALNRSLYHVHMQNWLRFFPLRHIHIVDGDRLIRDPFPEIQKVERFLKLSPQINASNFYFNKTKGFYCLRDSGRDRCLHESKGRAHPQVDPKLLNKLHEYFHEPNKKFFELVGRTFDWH

[Na+].[O-][Cl+2]([O-])[O-] [sodium chlorate]
cell-surface CS-E expression (Neu7 astrocytes [1]; doses as high as 25 mM, compared to 34): did not reduce CS-E levels to as large an extent
decrease in CS-E of secreted CSPGs (Neu7 astrocytes [2]; [14]): 31.6 ± 10.9%
increase in uCS of secreted CSPGs (Neu7 astrocytes [2]; [14]): 39.7 ± 15.6%

COc1cc(/C=C(\C#N)C(=O)Nc2ccc(Cl)cc2Cl)cc(Br)c1O [Compound 34]
Relative Inhibition (Chst15 [3]): 1.35 ± 0.12
mode of inhibition (Chst15 [4]; CS-A substrate concentration varied): mixed mode of inhibition
Ki (Chst15 [4]; CS-A substrate concentration varied, pseudo first-order PAPS concentration): 1430 nM
Ki (Chst15 [4]; PAPS concentration varied, fixed CS-A acceptor substrate (10 mM)): 770 nM
mode of inhibition (Chst15 [4]; PAPS concentration varied, fixed CS-A (10 mM)): competitive mode of inhibition
activity against Sult1c1 (Sult1c1): no activity
IC50 (Chst15 [5]): 2000 to 2500 nM
specificity for GAG sulfotransferases compared to cytosolic sulfotransferases (Chst15 [5]; GAG vs cytosolic sulfotransferases): 8- to 18 fold
IC50 [6]: 2000 to 2500 nM
IC50 [7]: 2000 to 2500 nM
IC50 [8]: 2000 to 2500 nM
IC50 (Sult1e1): 19 to 42 µM
IC50 (Sult2b1a): 19 to 42 µM
IC50 (Sult2b1b): 19 to 42 µM
effect of pre-incubation time on Chst15 inhibition (Chst15 [9]; inhibitor pre-incubated with Chst15 for various lengths of time): Longer pre-incubation times lead to greater inhibition of the enzyme
Chst15 activity in ten-fold dilution experiments (Chst15 [9]; up to 100 μM of 34): rapidly restored
cell-surface CS-E expression (Neu7 astrocytes [1]; 10 μM or 25 μM): significant, dose-dependent decrease
CS-E expression (NIH3T3 fibroblasts): significant loss of CS-E expression
inhibition at 25 µM (Neu7 astrocytes [2]; Astrocyte, read-out: reduction in the CS-E sulfation motif on secreted CSPGs): 67.8 ± 10.9%
neurite crossing of CSPG boundary (DRG neurons): crossed more freely
stability in liver microsomes based on intrinsic clearance [10]: good stability
stability in liver microsomes based on intrinsic clearance [11]: good stability
stability in liver microsomes based on intrinsic clearance [12]: good stability
clearance [13]: 21 mL/min/kg
half-life [13]: 96 min
